ChEMBL document CHEMBL1121743, “Synthesis and antibacterial activity of 1-(arylamino)-1H-pyrroles and 4-(1H-pyrrol-1-ylimino)-2,5-cyclohexadienes” (1981)
Converted amounts (≈) assume the structure as drawn. The source made the active and inactive calls. No cut-off for these calls is given here.

Key:
Proteus mirabilis [1] = assay: In vitro minimum inhibitory concentration against Proteus mirabilis; assay type: functional
Outline: (§1)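 Compounds were dissolved in water, or in water with the minimum DMSO needed to keep them in solution, and tested by an established dilution method. A ">" prefix means the DMSO solvent blank was inhibitory at that level.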

Staphylococcus aureus [2] = assay: In vitro minimum inhibitory concentration against Staphylococcus aureus; assay type: functional; outline: as §1
Staphylococcus aureus [3] = assay: Minimum inhibitory dilution of medicated rat urine tested in vitro for antibacterial activity against Staphylococcus aureus; Equal to 1:32; assay type: functional
Mus musculus [4] = assay: Antitubercular activity (25 mg/kg) in the 31-day murine mice model; assay type: functional
Outline: (§2)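 Female Swiss mice (14–16 g), 10 per treated group and 20 infected controls, were infected i.v. with 0.1 mL of a 2 mg/mL M. tuberculosis H37Rv suspension. Oral dosing was in 0.5 mL 1.0% gum tragacanth, starting day 3 post-infection, twice daily, 5 days/week for 4 weeks. Percent survival was recorded at day 31; active meant survival consistently >80%.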

Proteus mirabilis [5] = assay: Minimum inhibitory dilution of medicated rat urine tested in vitro for antibacterial activity against Proteus mirabilis; Equal to 1:4; assay type: functional
Mus musculus [6] = assay: Antitubercular activity (12.5 mg/kg) in the 31-day murine mice model; assay type: functional; outline: as §2
Mus musculus [7] = assay: Antitubercular activity (3.1 mg/kg) in the 31-day murine mice model; assay type: functional; outline: as §2
Mus musculus [8] = assay: Antitubercular activity (50 mg/kg) in the 31-day murine mice model; assay type: functional; outline: as §2
Mus musculus [9] = assay: Antitubercular activity (6.25 mg/kg) in the 31-day murine mice model; assay type: functional; outline: as §2
Proteus mirabilis [10] = assay: Minimum inhibitory dilution of medicated rat urine tested in vitro for antibacterial activity against Proteus mirabilis; Equal to 1:16; assay type: functional
Mus musculus [11] = assay: Antitubercular activity (100 mg/kg) in the 31-day murine mice model; assay type: functional; outline: as §2
Staphylococcus aureus [12] = assay: Minimum inhibitory dilution of medicated rat urine tested in vitro for antibacterial activity against Staphylococcus aureus; Equal to 1:16; assay type: functional
Staphylococcus aureus [13] = assay: Minimum inhibitory dilution of medicated rat urine tested in vitro for antibacterial activity against Staphylococcus aureus; Equal to 1:2; assay type: functional
Proteus mirabilis [14] = assay: Minimum inhibitory dilution of medicated rat urine tested in vitro for antibacterial activity against Proteus mirabilis; Less than 1:2; assay type: functional
Staphylococcus aureus [15] = assay: Minimum inhibitory dilution of medicated rat urine tested in vitro for antibacterial activity against Staphylococcus aureus; Less than 1:2; assay type: functional
Staphylococcus aureus [16] = assay: Minimum inhibitory dilution of medicated rat urine tested in vitro for antibacterial activity against Staphylococcus aureus; Equal to 1:4; assay type: functional
Proteus mirabilis [17] = assay: Minimum inhibitory dilution of medicated rat urine tested in vitro for antibacterial activity against Proteus mirabilis; Equal to 1:8; assay type: functional
Mus musculus [18] = assay: Antitubercular activity (3.1 mg/kg) in the 31-day murine mice model; NA=Not active; assay type: functional, organism-based; outline: as §2
Mus musculus [19] = assay: Antitubercular activity (6.25 mg/kg) in the 31-day murine mice model; NA=Not active; assay type: functional, organism-based; outline: as §2
Mus musculus [20] = assay: Antitubercular activity (100 mg/kg) in the 31-day murine mice model; NA=Not active; assay type: functional, organism-based; outline: as §2
Mus musculus [21] = assay: Antitubercular activity (25 mg/kg) in the 31-day murine mice model; NA=Not active; assay type: functional, organism-based; outline: as §2
Mus musculus [22] = assay: Antitubercular activity (12.5 mg/kg) in the 31-day murine mice model; NA=Not active; assay type: functional, organism-based; outline: as §2
Mus musculus [23] = assay: Antitubercular activity (50 mg/kg) in the 31-day murine mice model; NA=Not active; assay type: functional, organism-based; outline: as §2
Staphylococcus aureus [24] = assay: Minimum inhibitory dilution of medicated rat urine tested in vitro for antibacterial activity against Staphylococcus aureus; Equal to 1:128; assay type: functional
Proteus mirabilis [25] = assay: Minimum inhibitory dilution of medicated rat urine tested in vitro for antibacterial activity against Proteus mirabilis; Equal to 1:192; assay type: functional
Staphylococcus aureus [26] = assay: Minimum inhibitory dilution of medicated rat urine tested in vitro for antibacterial activity against Staphylococcus aureus; Equal to 1:8; assay type: functional
Proteus mirabilis [27] = assay: Minimum inhibitory dilution of medicated rat urine tested in vitro for antibacterial activity against Proteus mirabilis; Equal to 1:128; assay type: functional
Outline: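 Female Sprague-Dawley rats (160–200 g), in groups of three, got 50 mg/kg orally in 1.0% gum tragacanth (1 mL/100 g), with a second 50 mg/kg dose 8 h later. Pooled 24-h urine was centrifuged, ultrafiltered and stored at −20 °C. It was serially diluted twofold in tryptose phosphate broth with inoculum (18-h culture at OD 0.1, then 1:250) and incubated 18 h at 37 °C. MID is the highest dilution without visible growth.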

Mus musculus [28] = assay: Antitubercular activity (25 mg/kg) in the 31-day murine model; assay type: functional; outline: as §2
Mus musculus [29] = assay: Antitubercular activity (12.5 mg/kg) in the 31-day murine model; assay type: functional; outline: as §2
Mus musculus [30] = assay: Antitubercular activity (100 mg/kg) in the 31-day murine model; assay type: functional; outline: as §2
Mus musculus [31] = assay: Antitubercular activity (50 mg/kg) in the 31-day murine model; assay type: functional; outline: as §2
Proteus mirabilis [32] = assay: Minimum inhibitory dilution of medicated rat urine tested in vitro for antibacterial activity against Proteus mirabilis; Equal to 1:32; assay type: functional
Staphylococcus aureus [33] = assay: Minimum inhibitory dilution of medicated rat urine tested in vitro for antibacterial activity against Staphylococcus aureus; Equal to 1:64; assay type: functional
Proteus mirabilis [34] = assay: Minimum inhibitory dilution of medicated rat urine tested in vitro for antibacterial activity against Proteus mirabilis; Equals to 1:16; assay type: functional
[35] = Proteus mirabilis, read-out: MIC
[36] = Staphylococcus aureus, read-out: MIC

SMILES	MIC (Proteus mirabilis [1]; [35]) [µg/mL]	MIC (Staphylococcus aureus [2]; [36]) [µg/mL]	MID (Proteus mirabilis [14])	MID (Staphylococcus aureus [15])	other results
O=C1CN(/N=C/c2ccc([N+](=O)[O-])o2)C(=O)N1 [NITROFURANTOIN]	> 62.5	15.6 (≈ 65.5 µM)			MID (Staphylococcus aureus [3]): 0.03125
O=C1C=CC(=Nn2cccc2)C=C1	62.5 (≈ 363 µM)	≤ 7.8			Survival (Mus musculus [4]): 100%; MID (Proteus mirabilis [5]): 0.25; Survival (Mus musculus [6]): 100%; Survival (Mus musculus [7]): 0%; MID (Staphylococcus aureus [3]): 0.03125; Survival (Mus musculus [8]): 100%; Survival (Mus musculus [9]): 100%
C1=CC(=Nn2cccc2)C=CC1=Nn1cccc1	> 62.5	> 125			MID (Proteus mirabilis [10]): 0.0625; Survival (Mus musculus [11]): 100%; Survival (Mus musculus [4]): 100%; Survival (Mus musculus [6]): 100%; Survival (Mus musculus [7]): 10%; MID (Staphylococcus aureus [12]): 0.0625; Survival (Mus musculus [8]): 100%; Survival (Mus musculus [9]): 80%
O=C1C=C/C(=N/n2cccc2)c2ccccc21	> 62.5	31.3 (≈ 141 µM)	<0.5		MID (Staphylococcus aureus [13]): 0.5
CN(c1ccc(O)cc1)n1cccc1	> 250	125 (≈ 664 µM)	<0.5	<0.5	
CC1=CC(=Nn2cccc2)C=C(C)C1=O	> 125	31.3 (≈ 156 µM)	<0.5		MID (Staphylococcus aureus [16]): 0.25
Oc1ccc(Nn2cccc2)c2ccccc12	62.5 (≈ 279 µM)	≤ 7.8	< 0.5		MID (Staphylococcus aureus [16]): 0.25
Oc1ccccc1Nn1cccc1	15.6 (≈ 89.6 µM)	≤ 7.8	<0.5	<0.5	
COc1ccc(Nn2cccc2)cc1	> 125	> 125			MID (Proteus mirabilis [10]): 0.0625; MID (Staphylococcus aureus [3]): 0.03125
O=C(N[C@H](CO)[C@H](O)c1ccc([N+](=O)[O-])cc1)C(Cl)Cl [CHLORAMPHENICOL]	> 62.5	3.9 (≈ 12.1 µM)			MID (Staphylococcus aureus [12]): 0.0625; MID (Proteus mirabilis [17]): 0.125
Cc1ccc(C(=O)Oc2ccc(N(C(=O)c3ccc(C)cc3)n3cccc3)cc2)cc1	> 62.5	125 (≈ 305 µM)	<0.5	<0.5	Survival (Mus musculus [18]): inactive; Survival (Mus musculus [19]): inactive; Survival (Mus musculus [20]): inactive; Survival (Mus musculus [21]): inactive; Survival (Mus musculus [22]): inactive; Survival (Mus musculus [23]): inactive
CN(C)C1=CC(=O)C=C/C1=N/n1cccc1	> 125	62.5 (≈ 290 µM)	<0.5	<0.5	
c1ccc(Nn2cccc2)cc1	> 125	250 (≈ 1580 µM)			MID (Staphylococcus aureus [24]): 0.00781; MID (Proteus mirabilis [25]): 0.005208
Oc1ccc(Nn2cccc2)cc1O	62.5 (≈ 329 µM)	≤ 7.8	<0.5		MID (Staphylococcus aureus [26]): 0.125
CC(C)(C)C1=CC(=Nn2cccc2)C=C(C(C)(C)C)C1=O	> 62.5	> 62.5	<0.5	<0.5	
CC(=O)Oc1ccc(N(C(C)=O)n2cccc2)cc1	> 125	> 250	<0.5		Survival (Mus musculus [18]): inactive; MID (Staphylococcus aureus [13]): 0.5; Survival (Mus musculus [19]): inactive; Survival (Mus musculus [20]): inactive; Survival (Mus musculus [21]): inactive; Survival (Mus musculus [22]): inactive; Survival (Mus musculus [23]): inactive
CC(=O)Oc1ccc(Nn2cccc2)cc1	> 62.5	> 62.5	<0.5		MID (Staphylococcus aureus [12]): 0.0625
CCn1cc(C(=O)O)c(=O)c2ccc(C)nc21 [NALIDIXIC ACID]	15.6 (≈ 67.2 µM)	62.5 (≈ 269 µM)			MID (Proteus mirabilis [27]): 0.00781; MID (Staphylococcus aureus [12]): 0.0625

SMILES	MIC (Proteus mirabilis [1]; [35]) [µg/mL]	MIC (Staphylococcus aureus [2]; [36]) [µg/mL]	MID (Proteus mirabilis [14])	MID (Staphylococcus aureus [15])	other results
Cc1ccc(C)n1Nc1ccc(O)cc1	15.6 (≈ 77.1 µM)	≤ 7.8	<0.5		MID (Staphylococcus aureus [16]): 0.25
NNC(=O)c1ccncc1 [ISONIAZID]					Survival (Mus musculus [6]): 100%; Survival (Mus musculus [7]): 100%; Survival (Mus musculus [9]): 100%
NC1=CC(=O)C=C/C1=N/n1cccc1	125 (≈ 668 µM)	15.6 (≈ 83.3 µM)			MID (Staphylococcus aureus [13]): 0.5; MID (Proteus mirabilis [5]): 0.25
CC[C@@H](CO)NCCN[C@@H](CC)CO [ETHAMBUTOL]					Survival (Mus musculus [28]): 30%; Survival (Mus musculus [29]): 0%; Survival (Mus musculus [30]): 100%; Survival (Mus musculus [31]): 90%
O=C(O)c1cccn1Nc1ccc(O)cc1	500 (≈ 2290 µM)	500 (≈ 2290 µM)			MID (Staphylococcus aureus [12]): 0.0625; MID (Proteus mirabilis [17]): 0.125
O=C1C=C/C(=N/n2cccc2)C(Cl)=C1	> 125	31.3 (≈ 151 µM)	<0.5	<0.5	
c1ccn(Nc2ccc(Nn3cccc3)cc2)c1	> 250	125 (≈ 525 µM)	<0.5	<0.5	Survival (Mus musculus [11]): 0%; Survival (Mus musculus [4]): 40%; Survival (Mus musculus [6]): 0%; Survival (Mus musculus [8]): 0%; Survival (Mus musculus [9]): 0%
Oc1ccc(Nn2cccc2)c(Cl)c1	> 125	62.5 (≈ 300 µM)	0.5	<0.5	
c1ccc(Nc2ccc(Nn3cccc3)cc2)cc1	> 250	31.3 (≈ 126 µM)	<0.5	<0.5	
C1=CC(=Nn2cccc2)C=CC1=Nn1cccc1 [AZAROLE]					MIC (Proteus mirabilis [1]): >125 µg/mL; MIC (Staphylococcus aureus [2]): >62.5 µg/mL; MID (Staphylococcus aureus [26]): 0.125; Survival (Mus musculus [6]): 80%; Survival (Mus musculus [7]): 70%; MID (Proteus mirabilis [32]): 0.03125; Survival (Mus musculus [9]): 100%
Cc1ccc(C)n1N=C1C=CC(=O)C=C1	62.5 (≈ 312 µM)	≤ 7.8	<0.5		MID (Staphylococcus aureus [13]): 0.5
Oc1cccc(Nn2cccc2)c1	500 (≈ 2870 µM)	62.5 (≈ 359 µM)	<0.5	<0.5	
[N-]=[N+]=NC1=CC(=O)C=C/C1=N/n1cccc1	> 250	125 (≈ 586 µM)	<0.5	<0.5	
CC1=CC(=N/n2cccc2)/C=CC/1=N/n1cccc1	> 62.5	> 62.5	<0.5	<0.5	
Oc1ccc(Nn2cccc2)cc1	31.3 (≈ 180 µM)	≤ 7.8			MID (Staphylococcus aureus [33]): 0.01562; Survival (Mus musculus [6]): 100%; Survival (Mus musculus [7]): 0%; MID (Proteus mirabilis [34]): 0.0625; Survival (Mus musculus [9]): 100%
O=Nc1ccc(Nn2cccc2)cc1	250 (≈ 1340 µM)	125 (≈ 668 µM)	<0.5	<0.5	
C1=CC(=Nn2cccc2)C=CC1=Nc1ccccc1	> 62.5	> 62.5	<0.5	<0.5	
Cc1ccc(C(=O)Oc2ccc(Nn3cccc3)cc2)cc1	> 250	> 250	< 0.5		Survival (Mus musculus [18]): inactive; Survival (Mus musculus [19]): inactive; Survival (Mus musculus [20]): inactive; Survival (Mus musculus [21]): inactive; Survival (Mus musculus [22]): inactive; Survival (Mus musculus [23]): inactive; MID (Staphylococcus aureus [16]): 0.25
